One may read the inhibition as the change of the read-out against control, counted positive when it falls.

The results in this text go back to PubChem BioAssay.

Test [1] is described as follows: inhibitors of TNFa-induced NFkB p65 translocation, primary screen, imaging, HUVEC, MLSMR starter and 10KST1 sets (AID 438;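 active = inhibition above 20% together with a positive visual image hit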;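 note: compound added about 3h40 before a 20 min TNFalpha stimulation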;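 for inhibition: signal is the nuclear over cytoplasmic p65 intensity ratio per well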). The following applies: HUVEC TNFa-induced p65 nuclear translocation; cell count: measured here: nuclei count (cytotoxicity indicator), at 2.08 µM; inhibition: at 2 µM, stronger effect = higher value, 0% TNFa-plus-vehicle, 100% no-TNFa wells.
The nature of test [2]: endothelial E-selectin expression blockers – imaging, HUVEC, immunofluorescence, MLSMR starter and 10KST1 sets, primary screen (AID 487;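 active = visually confirmed hit in the image check and inhibition above 20%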;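 for inhibition: signal is fraction of cell area covered by stained E-selectin grains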;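 for nuclei count: 100% = median nuclei count of all wells on the same plate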). The following applies: HUVEC TNFalpha-induced E-selectin immunofluorescence imaging, at 2 µM; inhibition: stronger effect = higher value; nuclei count: measured here: cell number, toxicity.
Test [3] is described as follows: Primary imaging screen for DUSP6 inhibitors that restore phospho-Erk in transfected HeLa cells, chemical complementation (AID 609;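 active = compounds giving at least 50% inhibition in the cell-based MKP-3 phosphatase rescue imaging test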;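 for inhibition: phospho-Erk level distribution per well compared with pooled transfected vehicle control wells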). The following applies: HeLa MKP-3 transfected, phospho-Erk imaging KS statistic, at 10 µM, cells stimulated with TPA for 15 min.
Test [4] has as its target Dual specificity protein phosphatase 6 (Homo sapiens) (UniProt Q16828). The test is described as above. The conditions noted are these: HeLa MKP-3 transfected, phospho-Erk imaging KS statistic; at 10 µM; stronger effect = higher value; cells stimulated with TPA for 15 min.
Test [5] deals with Voltage-gated potassium channel subunit beta-2 (Rattus norvegicus) (UniProt P62483). The experiment in a line: inhibitors of rat Kvbeta2 reductase activity – biochemical, NADPH fluorescence, primary screen (AID 622;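 active = fluorescence slope higher than the sample average by over 3 SD, cut at about -0.22 in these data, passing the limit was not always enough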;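 note: slope of raw intensity against log time taken from 70 to 1610 s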). The following applies: recombinant KvBeta, 4-cyanobenzaldehyde reduction, at 10 µM, stronger effect = higher value.
For test [6] the target is unchanged. The experiment in a line: enhancers of rat Kvbeta2 NADPH turnover – biochemical, NADPH fluorescence, primary screen (AID 623;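 active = NADPH fluorescence slope more negative than the mean of all samples by about 3 SD, 99.7% confidence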;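 note: fluorescence intensity change per second fitted from 20 to 320 s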). The conditions noted are these: Recombinant KvBeta, NADPH fluorescence decrease slope, 10 min; at 10 µM; stronger effect = lower value.
Test [7] addresses Alpha-2C adrenergic receptor (Homo sapiens) (UniProt P18825). The test can be described thus: compounds altering alpha2C-coupled GIRK flux – cell-based, HEK293 alpha2C/GIRK1/2, thallium flux, primary screen (AID 624;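 active = fluorescence slope after compound addition differing from the mean of all screened samples at 99.7% confidence, in either direction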;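 note: slope of fluorescence ratio to pre-addition baseline per second over 15 to 24 s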). The conditions noted are these: thallium flux BTC fluorescence, at 10 µM, actives lie on both sides.
Test [8] in a line: inhibitors of larval lipid processing in zebrafish, primary screen, whole organism, PED6 fluorescence, gall bladder and intestine (AID 686).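 Note: larvae 5 to 7 days old with five fish per well; signal comes from phospholipase A2 cleavage of quenched PED6 carried via bile; overnight exposure to compound and PED6 before scoring.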 The conditions noted are these: Zebrafish larvae PED6 lipid processing, fluorescence scoring; screened at 20 µM (by protocol). In outline:
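Also added: quenched phospholipase substrate PED6, 100 nM final, ingested by larvae; System: zebrafish larvae, 5-7 d; Quantity: 5 larvae per well; Compound: 20 µM single dose; Schedule: overnight compound and PED6 incubation; Read-out: visual per-well fluorescence inhibition score; Measured by: By-eye fluorescence microscopy; Medium: E3.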

The nature of test [9]: loss of swimming-algae plug formation – whole organism, Chlamydomonas reinhardtii, WT vs cilia-less mutant, absorbance, 96-well, primary screen (AID 463189;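 active = inhibition at or above 50% relative to wild type and mutant plate controls; inactive = inhibition below 50%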;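 note: 0% = wild type cc124 cells in DMSO and 100% = ciliumless bld1 mutant cells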). The conditions noted are these: Chlamydomonas reinhardtii gravitaxis, OD600 absorbance, 2 days; at 10 µM; stronger effect = higher value.
The mark [10] stands for this setting: measured here: cell density z-score.
[11] abbreviates: measured here: nuclear c-Myc green intensity z-score.
Setting [12] is: measured here: nuclear pErk red intensity z-score, stronger effect = higher value.

Calls of active or inactive are those of the source.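 Rule for the calls, unless noted: active = a full or partial loss of lipid-probe fluorescence in the fish gall bladder, intestine or both, judged by eye; inactive = no fluorescence loss, or compound toxic to the fish.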

Sequence of Dual specificity protein phosphatase 6 (Homo sapiens) (Q16828 whole entry, looked up): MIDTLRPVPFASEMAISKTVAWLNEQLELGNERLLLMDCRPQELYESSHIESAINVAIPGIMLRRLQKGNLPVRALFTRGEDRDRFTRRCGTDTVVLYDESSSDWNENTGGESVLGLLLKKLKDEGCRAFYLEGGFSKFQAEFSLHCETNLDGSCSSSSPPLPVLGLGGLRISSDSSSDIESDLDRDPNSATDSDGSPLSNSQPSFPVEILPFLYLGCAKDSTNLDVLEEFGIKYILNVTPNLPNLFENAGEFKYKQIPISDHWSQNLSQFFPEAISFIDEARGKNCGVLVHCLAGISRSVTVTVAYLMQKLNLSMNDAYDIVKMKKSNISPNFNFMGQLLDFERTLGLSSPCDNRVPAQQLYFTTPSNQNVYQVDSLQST
Sequence of Alpha-2C adrenergic receptor (Homo sapiens) (P18825 whole entry, looked up): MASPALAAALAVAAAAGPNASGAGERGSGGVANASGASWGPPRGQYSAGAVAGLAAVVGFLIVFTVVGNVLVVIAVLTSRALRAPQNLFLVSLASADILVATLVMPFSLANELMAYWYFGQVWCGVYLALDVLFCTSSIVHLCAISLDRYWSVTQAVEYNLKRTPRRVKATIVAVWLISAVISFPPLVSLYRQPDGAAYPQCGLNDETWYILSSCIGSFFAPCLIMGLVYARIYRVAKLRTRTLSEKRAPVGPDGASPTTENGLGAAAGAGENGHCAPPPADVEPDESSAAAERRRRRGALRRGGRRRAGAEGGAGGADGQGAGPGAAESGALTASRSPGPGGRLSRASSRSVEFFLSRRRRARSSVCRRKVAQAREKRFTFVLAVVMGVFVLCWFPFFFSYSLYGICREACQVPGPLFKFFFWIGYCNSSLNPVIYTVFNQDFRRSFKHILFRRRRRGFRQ
Sequence of Voltage-gated potassium channel subunit beta-2 (Rattus norvegicus) (P62483 whole entry, looked up): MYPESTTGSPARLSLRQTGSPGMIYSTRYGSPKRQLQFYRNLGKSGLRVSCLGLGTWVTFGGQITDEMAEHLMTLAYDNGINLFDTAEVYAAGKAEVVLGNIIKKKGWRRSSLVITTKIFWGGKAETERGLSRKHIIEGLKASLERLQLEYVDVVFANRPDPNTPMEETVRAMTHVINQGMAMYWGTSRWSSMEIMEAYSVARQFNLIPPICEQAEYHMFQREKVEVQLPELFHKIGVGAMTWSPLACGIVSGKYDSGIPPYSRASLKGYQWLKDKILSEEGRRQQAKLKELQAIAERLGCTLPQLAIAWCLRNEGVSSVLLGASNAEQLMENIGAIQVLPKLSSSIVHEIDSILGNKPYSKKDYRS

On to `CC1(C)Cc2c(sc3c2C(=O)N(c2ccccc2)C2=NCCCN23)CO1`, for which, in [1], the cell count turned out to be 624. Also, the inhibition in test [1] is -12.4% (inactive); in test [2], -154% (inactive); in test [4], 18.9% (inactive); in test [9], 41.4% (inactive). The nuclei count in test [2] came out at 120%. For the same compound, the z-score is 1.04 in test [3] (setting [10]), -0.486 in [3] (setting [11]) and -1.32 in [3] (setting [12]). The fluorescence slope in test [5] was -0.593 (inactive). Besides, in test [6], the NADPH fluorescence slope is -2e-05 (inactive). The slope in [7] was 0.00454 (inactive). For the same compound, the outcome in [8] was inactive.

For `COc1ccc(/C=N/n2cncn2)cc1CSc1ccccn1`, the cell count in test [1] worked out at 302. In addition, the inhibition in test [1] is -17.2% (inactive); in test [2], -137% (inactive); in test [4], -2.29% (inactive); in [9] it was 27% (inactive). The nuclei count in test [2] is 114%. Besides, the z-score in [3] (setting [10]) was -0.741; in test [3] (setting [11]) it was 0.803; in [3] (setting [12]), -0.342. In addition, the fluorescence slope in [5] was -0.32 (inactive). The NADPH fluorescence slope in test [6] is 9e-06 (inactive). The slope in test [7] was 0.00478 (inactive). In test [8], the outcome was inactive.

Regarding `COc1ccc(Cn2c(O)cc(=O)[nH]c2=O)cc1`, in [1], the cell count was found to be 518. Also, the inhibition in [1] is -0.7% (inactive); in [2] it was -49.2% (inactive); in test [4], 11.9% (inactive); in [9], -11.1% (inactive). In [2], this compound had a nuclei count of 94%. Also, the z-score is -1.59 in test [3] (setting [10]), 1.15 in test [3] (setting [11]) and -0.805 in test [3] (setting [12]). Also, the fluorescence slope in test [5] was -0.386 (inactive). In [6], the NADPH fluorescence slope was 4.3e-06 (inactive). The slope in [7] is 0.00581 (inactive). Moreover, the call in [8] was inactive.

Regarding `Fc1ccc2[nH]c3c(N4CCN(Cc5ccc6c(c5)OCO6)CC4)ncnc3c2c1`, the cell count in test [1] worked out at 523. The inhibition in test [1] was -4.5% (inactive); in test [2], -93.3% (inactive); in test [4], -1.12% (inactive); in [9] it was 58.4% (active). Moreover, the nuclei count in test [2] was determined as 169%. For the same compound, the z-score in test [3] (setting [10]) was 0.499; in [3] (setting [11]) it was 0.133; in [3] (setting [12]), -0.391. Further, the fluorescence slope in test [5] was -0.311 (inactive). The NADPH fluorescence slope in test [6] was 3.2e-05 (inactive). Further, the slope in [7] was 0.00448 (inactive). In addition, in test [8], the outcome is “inactive; toxic”.

`CC(C)NC(=O)N1CCOCCOCCN(C(=O)NC(C)C)CCOCCOCC1`: the cell count in test [1] is 513. The inhibition in [1] is -16.8% (inactive); in [2] it was -142% (inactive); in test [4] it was 13.9% (inactive); in [9], 11.9% (inactive). In addition, the nuclei count in [2] is 144%. Moreover, the z-score in [3] (setting [10]) is 2.53; in test [3] (setting [11]), -2.34; in test [3] (setting [12]), -0.54. For the same compound, the fluorescence slope in [5] was -0.538 (inactive). In addition, in test [6], the NADPH fluorescence slope is -6.1e-05 (inactive). In addition, in test [7], the slope is 0.00725 (inactive). Further, in test [8], the result was inactive.

For the compound `CCC1(C)Cc2c(C#N)c(N)sc(=S)c2CO1` (centres undefined), the cell count in test [1] came out at 505. The inhibition in [1] is -3.2% (inactive); in [2], -128% (inactive); in test [4], -14% (inactive); in [9], 28.8% (inactive). The same compound showed a nuclei count in test [2] of 140%. Also, the z-score was 0.126 in [3] (setting [10]), 0.287 in [3] (setting [11]) and -0.524 in test [3] (setting [12]). Moreover, in [5], the fluorescence slope was -0.501 (inactive). Besides, the NADPH fluorescence slope in test [6] was -2.4e-05 (inactive). Further, the slope in [7] is 0.00206 (inactive). Moreover, in [8], the call was inactive.

For `CCCOc1ccc(/C(O)=C2/C(=O)C(=O)N(CCN(C)C)C2c2ccncc2)cc1` (centres undefined), the cell count in test [1] came to 434. Moreover, the inhibition is -4.1% (inactive) in test [1], -139% (inactive) in [2], -4.7% (inactive) in [4] and 8.14% (inactive) in test [9]. In test [2], this compound displayed a nuclei count of 154%. Moreover, the z-score in [3] (setting [10]) was 1.88; in test [3] (setting [11]), 0.199; in test [3] (setting [12]) it was -1.31. Further, in [5], the fluorescence slope was -0.418 (inactive). Moreover, in test [6], the NADPH fluorescence slope is -6.3e-05 (inactive). In addition, the slope in test [7] is 0.00564 (inactive). The compound was called inactive in [8].

As to `COC(=O)c1c(C)noc1-c1cc(C)on1`, in test [1], the cell count is 514. Also, the inhibition in test [1] was 5.6% (inactive); in test [2] it was 63.3% (inactive); in test [4], 3.56% (inactive); in test [9], -9.07% (inactive). Also, the nuclei count in test [2] is 177%. Also, the values for the z-score in test [3] (setting [10]), in [3] (setting [11]) and in test [3] (setting [12]) were -1.72, 0.497 and 0.322, respectively. Besides, the fluorescence slope in test [5] was -0.533 (inactive). The NADPH fluorescence slope in test [6] is -4e-05 (inactive). Moreover, in test [7], the slope was 0.00511 (inactive). In test [8], the outcome was inactive.

On to `COc1cc(C2NC(=O)NC(C)=C2C(=O)Nc2cccc(C)c2C)cc(OC)c1OC` (centres undefined), for which, in [1], the cell count was 566. In addition, the inhibition in test [1] is -3.3% (inactive); in test [2], -47.5% (inactive); in [4] it was -2.91% (inactive); in [9], -6.92% (inactive). Further, the nuclei count in test [2] worked out at 183%. The values for the z-score in test [3] (setting [10]), in test [3] (setting [11]) and in test [3] (setting [12]) were 0.296, 0.344 and -0.592, respectively. The fluorescence slope in test [5] was -0.35 (inactive). Also, in [6], the NADPH fluorescence slope is -1.5e-05 (inactive). The slope in test [7] is 0.00551 (inactive). For the same compound, the result in test [8] was inactive.

Turning to `CC(=O)N1CCC2(CC1)C(C#N)=C(N)Oc1n[nH]c(C(F)(F)F)c12`, the cell count in test [1] was determined as 509. The inhibition in test [1] is -9.9% (inactive); in test [2], -79.8% (inactive); in test [4] it was -1.12% (inactive); in [9] it was 10.5% (inactive). For the same compound, the nuclei count in [2] worked out at 156%. For the same compound, the results for the z-score in [3] (setting [10]), in test [3] (setting [11]) and in test [3] (setting [12]) were 1.26, 0.347 and -0.954, respectively. In test [5], the fluorescence slope is -0.349 (inactive). Besides, the NADPH fluorescence slope in test [6] is -1.5e-05 (inactive). Besides, in [7], the slope was 0.00543 (inactive). In test [8], the call was inactive.

As to `CC(=O)C1=C(O)C(=O)N(c2cccc(C(=O)O)c2)C1c1ccccc1F` (centres undefined), in test [1], the cell count came out at 545. Also, the inhibition was -2.4% (inactive) in test [1], -73.9% (inactive) in [2], -9.66% (inactive) in test [4] and 3.92% (inactive) in test [9]. The compound also displayed a nuclei count in test [2] of 156%. Also, the results for the z-score in [3] (setting [10]), in [3] (setting [11]) and in test [3] (setting [12]) were -0.336, 0.7 and 0.539, respectively. In test [5], the fluorescence slope was -0.505 (inactive). For the same compound, the NADPH fluorescence slope in test [6] is -4.6e-05 (inactive). For the same compound, the slope in test [7] is 0.00649 (inactive). Further, the result in test [8] was inactive.

`N#Cc1c(SCC(N)=O)nsc1SCc1ccc(Cl)cc1`: the cell count in [1] worked out at 633. The inhibition is -17.9% (inactive) in test [1], -60.5% (inactive) in test [2], 17.7% (inactive) in test [4] and 26.4% (inactive) in test [9]. The compound further gave a nuclei count in [2] of 148%. Besides, the z-score in test [3] (setting [10]) was 0.999; in test [3] (setting [11]), -1.2; in test [3] (setting [12]) it was -0.0749. Further, in test [5], the fluorescence slope was -0.406 (inactive). Moreover, the NADPH fluorescence slope in test [6] is -1.2e-05 (inactive). Further, in [7], the slope was 0.00612 (inactive). Besides, in [8], the call was inactive.

With `Cc1oc2cc(O)cc(C)c2c(=O)c1-c1cnn(-c2ccccc2)c1`, the cell count in test [1] came out at 578. Further, the inhibition in test [1] was -1.3% (inactive); in test [2], -189% (inactive); in test [4], 15.9% (inactive); in test [9], 20.5% (inactive). The compound further came in with a nuclei count in test [2] of 149%. The z-score in test [3] (setting [10]) worked out at 0.4; in [3] (setting [11]) it was 1.63; in [3] (setting [12]), 0.0441. In test [5], the fluorescence slope was -0.509 (inactive). Also, in [6], the NADPH fluorescence slope is -5.7e-05 (inactive). Further, the slope in test [7] was 0.00468 (inactive). Besides, the compound was classed as inactive in test [8].
